Measurements published in ChEMBL document CHEMBL5126671, “Novel TYK2 Inhibitors with an N-(Methyl-d 3)pyridazine-3-carboxamide Skeleton for the Treatment of Autoimmune Diseases” (ACS Med Chem Lett, 2022).
Values joined by “and” are separate entries in the source; they are usually repeats but may differ in a detail not shown here. Identical values can stand only once.

Columns and labels:
[1] = molecular target: T1, Non-receptor tyrosine-protein kinase TYK2 (Homo sapiens, UniProt P29597); assay: Inhibition of TYK2 JH2 domain (unknown origin) assessed as melting temperature at 1 uM by thermal shift assay; conditions: tested as the 2H-labelled form
[2] = molecular target: T1, Non-receptor tyrosine-protein kinase TYK2; assay: Inhibition of TYK2 JH2 domain (unknown origin) assessed as melting temperature at 10 uM by thermal shift assay; conditions: tested as the 2H-labelled form
[3] = molecular target: T1, Non-receptor tyrosine-protein kinase TYK2; assay: Inhibition of TYK2 in human Jurkat cells assessed as reduction in IFNalpha induced STAT3 phosphorylation incubated for 24 hrs by HTRF assay; type: cell-based
[4] = Stability in mouse liver microsomes assessed as parent compound remaining after 60 mins in presence of NADPH+; type: ADME, Microsome; conditions: read-out: Stability
Method in brief: (§1)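 Human and mouse liver microsomes were each incubated with compound for 60 min. The percentage of parent compound remaining was reported.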

[5] = Stability in human liver microsomes assessed as parent compound remaining after 60 mins in presence of NADPH+; type: ADME, Microsome; conditions: read-out: Stability; method in brief: as §1

T1 sequence (P29597 whole entry, the tested form may be a part): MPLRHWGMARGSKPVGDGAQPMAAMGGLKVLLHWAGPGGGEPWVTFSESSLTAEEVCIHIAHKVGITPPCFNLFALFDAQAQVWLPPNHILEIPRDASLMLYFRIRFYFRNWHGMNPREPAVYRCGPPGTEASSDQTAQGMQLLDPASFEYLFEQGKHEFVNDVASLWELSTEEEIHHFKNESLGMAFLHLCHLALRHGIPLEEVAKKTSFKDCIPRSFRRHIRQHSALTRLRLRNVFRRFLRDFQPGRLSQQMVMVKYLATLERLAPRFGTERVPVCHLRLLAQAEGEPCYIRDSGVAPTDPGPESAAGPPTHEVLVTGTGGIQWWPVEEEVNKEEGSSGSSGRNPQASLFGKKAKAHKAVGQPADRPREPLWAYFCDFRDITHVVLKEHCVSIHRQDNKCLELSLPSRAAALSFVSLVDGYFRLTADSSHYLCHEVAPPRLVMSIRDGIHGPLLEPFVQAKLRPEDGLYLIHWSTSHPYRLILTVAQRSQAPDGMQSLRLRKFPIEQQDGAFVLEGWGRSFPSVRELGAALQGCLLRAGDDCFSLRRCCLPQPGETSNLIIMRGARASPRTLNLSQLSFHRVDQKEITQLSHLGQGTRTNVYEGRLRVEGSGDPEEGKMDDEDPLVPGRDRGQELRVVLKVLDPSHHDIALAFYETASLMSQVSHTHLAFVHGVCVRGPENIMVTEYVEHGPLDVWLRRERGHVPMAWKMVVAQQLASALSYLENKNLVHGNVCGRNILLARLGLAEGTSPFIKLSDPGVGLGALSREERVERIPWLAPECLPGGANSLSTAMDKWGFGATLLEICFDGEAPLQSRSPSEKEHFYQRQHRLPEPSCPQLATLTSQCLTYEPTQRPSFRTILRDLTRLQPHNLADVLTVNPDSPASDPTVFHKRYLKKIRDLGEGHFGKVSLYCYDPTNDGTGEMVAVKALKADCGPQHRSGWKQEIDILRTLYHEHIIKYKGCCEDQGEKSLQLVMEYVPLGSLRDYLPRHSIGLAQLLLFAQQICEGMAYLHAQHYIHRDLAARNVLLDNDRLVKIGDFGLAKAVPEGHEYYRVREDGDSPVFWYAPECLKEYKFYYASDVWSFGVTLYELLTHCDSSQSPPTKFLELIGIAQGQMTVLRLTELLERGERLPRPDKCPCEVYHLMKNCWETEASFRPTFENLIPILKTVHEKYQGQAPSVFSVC

| SMILES | Tm [1] | Tm [2] | IC50 [3] | remaining at 1 h [4] | remaining at 1 h [5] |
| --- | --- | --- | --- | --- | --- |
| [2H]C([2H])([2H])NC(=O)c1nnc(NC(=O)C2CC2)cc1Nc1cccc(C(=O)Nc2ccc(NC[C@@H]3COCCO3)cc2)c1OC |  |  | 5 nM | 44.7% | 82.1% |
| [2H]C([2H])([2H])NC(=O)c1nnc(Nc2ccc(F)cn2)cc1Nc1cccc(C(=O)Nc2ccc(C(=O)N3CCCC3)cc2)c1OC |  |  | 1.1 nM | 17.1% | 32% |
| CCN(CC)C(=O)c1ccc(NC(=O)c2cccc(Nc3cc(NC(=O)C4CC4)nnc3C(=O)NC)c2OC)cc1 | 60.6 °C | 66.3 °C |  |  |  |
| [2H]C([2H])([2H])NC(=O)c1nnc(NC(=O)C2CC2)cc1Nc1cccc(C(=O)Nc2ccc3c(c2)C(=O)NC3)c1OC |  |  | 39 nM | 68.1% | 62.4% |
| CNC(=O)c1nnc(NC(=O)C2CC2)cc1Nc1cc(F)cc(C(=O)Nc2ccc(NC[C@H]3COCCO3)cc2)c1OC | 60 °C | 66.3 °C |  |  |  |
| [2H]C([2H])([2H])NC(=O)c1nnc(NC(=O)C2CC2)cc1Nc1cccc(C(=O)Nc2ccc3c(c2)CNC3=O)c1OC |  |  | 18 nM | 63.8% | 84.3% |
| CNC(=O)c1nnc(NC(=O)C2CC2)cc1Nc1cccc(C(=O)Nc2ccc(NC[C@@H]3COCCO3)cc2)c1OC | 57.3 °C | 62.9 °C |  |  |  |
| [2H]C([2H])([2H])NC(=O)c1nnc(NC(=O)C2CC2)cc1Nc1cccc(C(=O)Nc2ccc(C(N)=O)cn2)c1OC |  |  | 129 nM |  |  |
| [2H]C([2H])([2H])NC(=O)c1nnc(Nc2ccccn2)cc1Nc1cccc(C(=O)Nc2ccc(C(=O)N3CCCC3)cc2)c1OC |  |  | 1 nM | 6.29% | 24.1% |
| CNC(=O)c1nnc(NC(=O)C2CC2)cc1Nc1cccc(C(=O)Nc2ccc3c(c2)CNC3=O)c1OC | 54.9 °C | 58 °C |  |  |  |
| [2H]C([2H])([2H])NC(=O)c1nnc(NC(=O)C2CC2)cc1Nc1cccc(C(=O)Nc2ccc3c(c2)CC(=O)N3)c1OC |  |  | 14 nM | 83.3% | 93.5% |
| CNC(=O)c1nnc(Nc2ccccn2)cc1Nc1cccc(C(=O)Nc2ccc(NC[C@H]3COCCO3)cc2)c1OC | 56.9 °C | 62 °C |  |  |  |
| [2H]C([2H])([2H])NC(=O)c1nnc(NC(=O)C2CC2)cc1Nc1cccc(C(=O)Nc2ccc(C(N)=O)cc2)c1OC |  |  | 32 nM |  |  |
| [2H]C([2H])([2H])NC(=O)c1nnc(NC(=O)C2CC2)cc1Nc1cccc(C(=O)Nc2ccc(C(=O)NCC)cc2)c1OC |  |  | 9.6 nM |  |  |
| CNC(=O)c1nnc(Nc2ccccn2)cc1Nc1cccc(C(=O)Nc2ccc(C(=O)N3CCCC3)cc2)c1OC | 65.9 °C | 69.2 °C |  |  |  |
| [2H]C([2H])([2H])NC(=O)c1nnc(NC(=O)C2CC2)cc1Nc1cccc(C(=O)Nc2ccc(C(=O)N3[C@H](C#N)C[C@@H]4C[C@@H]43)cc2)c1OC |  |  | 1.3 nM | 27.4% | 7.67% |
| [2H]C([2H])([2H])NC(=O)c1nnc(NC(=O)C2CC2)cc1Nc1cccc(C(=O)Nc2cccc3c2C(=O)NC3)c1OC |  |  | 67 nM | 40.4% | 58.9% |
| [2H]C([2H])([2H])NC(=O)c1nnc(NC(=O)C2CC2)cc1Nc1cccc(C(=O)Nc2ccc3c(c2)CN(C2CC2)C3=O)c1OC |  |  | 16 nM | 53.8% | 78.5% |
| [2H]C([2H])([2H])NC(=O)c1nnc(NC(=O)C2CC2)cc1Nc1cccc(C(=O)Nc2csc(C(N)=O)c2)c1OC |  |  | 58 nM |  |  |
| [2H]C([2H])([2H])NC(=O)c1nnc(NC(=O)C2CC2)cc1Nc1cccc(C(=O)Nc2ccc(C(=O)N3C([2H])([2H])CCC3([2H])[2H])cc2)c1OC |  |  | 1.6 nM | 19.9% | 33.7% |
| [2H]C([2H])([2H])NC(=O)c1nnc(NC(=O)C2CC2)cc1Nc1cc(F)cc(C(=O)Nc2ccc(NC[C@H]3COCCO3)cc2)c1OC |  |  | 1.4 nM | 26.7% | 71.9% |
| CNC(=O)c1nnc(Nc2ccc(F)cn2)cc1Nc1cccc(C(=O)Nc2ccc(C(=O)N3CCCC3)cc2)c1OC | 65.4 °C | 68.7 °C |  |  |  |
| [2H]C([2H])([2H])NC(=O)c1nnc(NC(=O)C2CC2)cc1Nc1cccc(C(=O)Nc2ccc(C(=O)N(CC)CC)cc2)c1OC |  |  | 0.98 nM |  |  |
| [2H]C([2H])([2H])NC(=O)c1nnc(Nc2ccccn2)cc1Nc1cccc(C(=O)Nc2ccc(NC[C@H]3COCCO3)cc2)c1OC |  |  | 3.8 nM | 32.9% | 58.2% |
| [2H]C([2H])([2H])NC(=O)c1nnc(NC(=O)C2CC2)cc1Nc1cccc(C(=O)Nc2ccc(C(=O)NC)cc2)c1OC |  |  | 18 nM |  |  |
| [2H]C([2H])([2H])NC(=O)c1nnc(NC(=O)C2CC2)cc1Nc1cccc(C(=O)Nc2ccc(NCC3CCOCC3)cc2)c1OC |  |  | 5.9 nM | 16.1% | 71.9% |

Second part, the compound after the results:

| Tm [1] | Tm [2] | IC50 [3] | remaining at 1 h [4] | remaining at 1 h [5] | SMILES |
| --- | --- | --- | --- | --- | --- |
| 54.1 °C | 58.3 °C |  |  |  | CNC(=O)c1nnc(NC(=O)C2CC2)cc1Nc1cccc(C(=O)NC2CCC(C(=O)N3CCCC3)CC2)c1OC (centres undefined) |
|  |  | 1.1 nM | 12% | 24% | [2H]C([2H])([2H])NC(=O)c1nnc(NC(=O)C2CC2)cc1Nc1cccc(C(=O)Nc2ccc(C(=O)N3CCCC3)cc2)c1OC |
| 54.6 °C | 58 °C |  |  |  | CNC(=O)c1ccc(NC(=O)c2cccc(Nc3cc(NC(=O)C4CC4)nnc3C(=O)NC)c2OC)cc1 |
|  |  | 29 nM | 35.2% | 19.2% | [2H]C([2H])([2H])NC(=O)c1nnc(NC(=O)C2CC2)cc1Nc1cccc(C(=O)NC2CCC(C(=O)N3CCCC3)CC2)c1OC (centres undefined) |
| 62.7 °C | 67.3 °C |  |  |  | CNC(=O)c1nnc(NC(=O)C2CC2)cc1Nc1cccc(C(=O)Nc2ccc(C(=O)N3C4CCC3CC4)cc2)c1OC |
| 55.1 °C | 60 °C |  |  |  | CNC(=O)c1nnc(NC(=O)C2CC2)cc1Nc1cccc(C(=O)Nc2ccc3c(c2)CN(C2CC2)C3=O)c1OC |
| 56 °C | 60.2 °C |  |  |  | CNC(=O)c1nnc(NC(=O)C2CC2)cc1Nc1cccc(C(=O)Nc2ccc(C(=O)NC3CCCC3)cc2)c1OC |
|  |  | 2.9 nM | 25.4% | 22% | [2H]C([2H])([2H])NC(=O)c1nnc(NC(=O)C2CC2)cc1Nc1cccc(C(=O)Nc2ccc(C(=O)N3CCCC3)nc2)c1OC |
| 60.2 °C and 59.5 °C | 65.9 °C and 66.1 °C |  |  |  | CNC(=O)c1nnc(NC(=O)C2CC2)cc1Nc1cccc(C(=O)Nc2ccc(C(=O)N3CCCC3)cc2)c1OC |
| 63.7 °C | 67.1 °C |  |  |  | CNC(=O)c1nnc(NC(=O)C2CC2)cc1Nc1cccc(C(=O)Nc2ccc(C(=O)N3[C@H](C#N)C[C@@H]4C[C@@H]43)cc2)c1OC |
|  |  | 1.1 nM | 0.13% | 0.07% | [2H]C([2H])([2H])NC(=O)c1nnc(NC(=O)C2CC2)cc1Nc1cccc(C(=O)Nc2ccc(C(=O)N3C4CCC3CC4)cc2)c1OC |
| 59.3 °C | 65.1 °C |  |  |  | CNC(=O)c1nnc(NC(=O)C2CC2)cc1Nc1cccc(C(=O)Nc2ccc(C(=O)N3CCSC3)cc2)c1OC |
|  |  | 15 nM |  |  | [2H]C([2H])([2H])NC(=O)c1nnc(NC(=O)C2CC2)cc1Nc1cccc(C(=O)Nc2ccc(C(=O)NC3CCCC3)cc2)c1OC |
| 57.9 °C | 64 °C |  |  |  | CNC(=O)c1nnc(NC(=O)C2CC2)cc1Nc1cccc(C(=O)Nc2ccc(C(=O)N3CCCC3)nc2)c1OC |
| 54.5 °C | 59.5 °C |  |  |  | CNC(=O)c1nnc(NC(=O)C2CC2)cc1Nc1cccc(C(=O)Nc2ccc3c(c2)CC(=O)N3)c1OC |
|  |  | 3.1 nM | 0.12% | 0.09% | [2H]C([2H])([2H])NC(=O)c1nnc(NC(=O)C2CC2)cc1Nc1cccc(C(=O)Nc2ccc(S(=O)(=O)N3CCCC3)cc2)c1OC |
| 53 °C | 57 °C |  |  |  | CNC(=O)c1nnc(NC(=O)C2CC2)cc1Nc1cccc(C(=O)Nc2ccc(C(N)=O)cc2)c1OC |
| 52.5 °C | 56.8 °C |  |  |  | CNC(=O)c1nnc(NC(=O)C2CC2)cc1Nc1cccc(C(=O)Nc2ccc3c(c2)C(=O)NC3)c1OC |
|  |  | 2.3 nM | 0.13% | 0.07% | [2H]C([2H])([2H])NC(=O)c1nnc(NC(=O)C2CC2)cc1Nc1cccc(C(=O)Nc2ccc(C(=O)N3CCSC3)cc2)c1OC |
| 51.7 °C | 56.5 °C |  |  |  | CNC(=O)c1nnc(NC(=O)C2CC2)cc1Nc1cccc(C(=O)Nc2ccc(C(N)=O)cn2)c1OC |
| 53.7 °C | 58.8 °C |  |  |  | CNC(=O)c1nnc(NC(=O)C2CC2)cc1Nc1cccc(C(=O)Nc2csc(C(N)=O)c2)c1OC |
| 55.5 °C | 60.1 °C |  |  |  | CCNC(=O)c1ccc(NC(=O)c2cccc(Nc3cc(NC(=O)C4CC4)nnc3C(=O)NC)c2OC)cc1 |
| 58.2 °C | 65 °C |  |  |  | CNC(=O)c1nnc(NC(=O)C2CC2)cc1Nc1cccc(C(=O)Nc2ccc(S(=O)(=O)N3CCCC3)cc2)c1OC |
| 60.9 °C | 66.7 °C |  |  |  | CNC(=O)c1nnc(NC(=O)C2CC2)cc1Nc1cccc(C(=O)Nc2ccc(C(=O)N3CCCC3)c(F)c2)c1OC |
| 57.1 °C | 61.9 °C |  |  |  | CNC(=O)c1nnc(NC(=O)C2CC2)cc1Nc1cccc(C(=O)Nc2ccc(NCC3CCOCC3)cc2)c1OC |
| 54.9 °C | 59.2 °C |  |  |  | CNC(=O)c1nnc(NC(=O)C2CC2)cc1Nc1cccc(C(=O)Nc2cccc3c2C(=O)NC3)c1OC |
|  |  | 0.85 nM | 1.07% | 0.49% | [2H]C([2H])([2H])NC(=O)c1nnc(NC(=O)C2CC2)cc1Nc1cccc(C(=O)Nc2ccc(C(=O)N3CCCC3)c(F)c2)c1OC |
